From ChEMBL document CHEMBL1221393, “Effects of structure on inhibitory activity in a series of mechanism-based inhibitors of human neutrophil elastase” (Bioorg Med Chem, 2010) come the findings set out here.

Active and inactive are the calls of the source. The rule behind the calls is not given here.

Test [1] addresses T1, Neutrophil elastase (Homo sapiens) (UniProt P08246).
T1 sequence (whole entry): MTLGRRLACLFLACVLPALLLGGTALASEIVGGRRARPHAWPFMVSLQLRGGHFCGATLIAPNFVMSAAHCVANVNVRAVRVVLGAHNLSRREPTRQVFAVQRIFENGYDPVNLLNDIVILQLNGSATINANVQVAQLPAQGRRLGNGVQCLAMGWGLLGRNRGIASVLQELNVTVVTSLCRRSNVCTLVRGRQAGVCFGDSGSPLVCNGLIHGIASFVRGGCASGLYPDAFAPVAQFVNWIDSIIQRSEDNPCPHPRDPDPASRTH
In words: Ratio of Kinact to Ki for human neutrophil elastase. The essentials: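 Progress-curve method: 10 nM HNE, MeOSuc-AAPV p-nitroanilide (105 μM) and inhibitor at several inhibitor-to-enzyme ratios in 0.1 M HEPES/0.5 M NaCl, pH 7.25, 2.5% DMSO. p-Nitroaniline release was monitored continuously at 410 nm. kobs came from nonlinear fitting of absorbance versus time; kinact/KI = kobs/[I], corrected for substrate concentration. Determined in duplicate.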

For test [2], the target named is T2, Myeloblastin (Homo sapiens) (UniProt P24158).
T2 sequence (whole entry): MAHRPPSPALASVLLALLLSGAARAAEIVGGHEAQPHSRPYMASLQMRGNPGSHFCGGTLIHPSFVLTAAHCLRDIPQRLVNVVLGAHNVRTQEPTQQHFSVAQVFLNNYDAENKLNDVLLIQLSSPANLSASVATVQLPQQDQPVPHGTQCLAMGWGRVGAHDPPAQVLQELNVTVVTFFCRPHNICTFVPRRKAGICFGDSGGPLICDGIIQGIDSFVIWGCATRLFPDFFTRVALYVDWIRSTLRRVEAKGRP
In words: Inhibition of human neutrophil proteinase 3 assessed as residual activity at 8.62. The method in brief: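 Human proteinase 3 (final 34.5 nM) was added with DTNB to 0.1 M HEPES/0.5 M NaCl, pH 7.25, containing inhibitor (final 8.62 μM, from DMSO) and Boc-Ala-Ala-NVa-SBzl. Absorbance at 410 nm was followed for 2 min against a DMSO-only hydrolysis control. % remaining activity = (v/vo)×100, mean of duplicate or triplicate runs.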

Test [3] concerns the target T1, Neutrophil elastase (Homo sapiens). In words: Inhibition of human neutrophil elastase at 7 uM. As to conditions: TDE = time-dependent effect. The essentials: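 HNE (700 nM) incubated with inhibitor (7 μM) in 0.1 M HEPES/0.5 M NaCl, pH 7.25, 1% DMSO, in a constant-temperature bath. Aliquots were taken at intervals and added to MeOSuc-Ala-Ala-Pro-Val p-nitroanilide. Residual activity was read as absorbance at 410 nm over 60 s and expressed as percent remaining activity versus time.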

In the case of `CC(C)C[C@H]1C(=O)N(COC(=O)Cc2ccccc2Nc2c(Cl)cccc2Cl)S(=O)(=O)N1Cc1ccccc1`, the Ratio in test [1] was 1330. Moreover, in test [2], the percent remaining activity result was “inactive”. The inhibition result in test [3] was “tde”.
With `CC(C)C[C@H]1C(=O)N(COC(=O)c2ccccc2O)S(=O)(=O)N1Cc1ccccc1`, in test [1], the Ratio turned out to be 1.09e+06. Besides, in test [2], the percent remaining activity entry was “inactive”.
As for `CC(C)C[C@H]1C(=O)N(COC(=O)CCc2ccccc2)S(=O)(=O)N1C`, the Ratio in test [1] amounted to 296000. Besides, the percent remaining activity result in test [2] is “inactive”.
On to `CC(=O)Oc1ccccc1C(=O)OCN1C(=O)[C@H](CC(C)C)N(C)S1(=O)=O`, for which the Ratio in test [1] was determined as 419000. For the same compound, the percent remaining activity entry in test [2] was “inactive”.
Regarding `CC(C)Cc1ccc(C(C)C(=O)OCN2C(=O)[C@H](CC(C)C)N(C)S2(=O)=O)cc1` (some centres undefined), the Ratio in test [1] was determined as 201000. Besides, the percent remaining activity result in test [2] was “inactive”.
On to `CC(C)C[C@H]1C(=O)N(COC(=O)Cc2ccccc2)S(=O)(=O)N1Cc1ccccc1`, for which the Ratio in test [1] stood at 63800. In addition, the percent remaining activity result in test [2] is “inactive”.
Taken in the same sequence, the figures for `CC(C)Cc1ccc(C(C)C(=O)OCN2C(=O)[C@H](CC(C)C)N(Cc3ccccc3)S2(=O)=O)cc1` (some centres undefined) were 1580 and “inactive”.
On to `CC(C)C[C@H]1C(=O)N(COC(=O)Cc2ccccc2)S(=O)(=O)N1C`, for which, in test [1], the Ratio is 357000. For the same compound, in test [2], the percent remaining activity entry is “inactive”.
As for `CC(C)C[C@H]1C(=O)N(COC(=O)C(C)c2ccc(Oc3ccccc3)cc2)S(=O)(=O)N1Cc1ccccc1` (some centres undefined), in test [1], the Ratio came out at 1770. The percent remaining activity entry in test [2] was “inactive”.
On to `CC(C)C[C@H]1C(=O)N(COC(=O)C(C)c2ccc(C(=O)c3ccccc3)cc2)S(=O)(=O)N1Cc1ccccc1` (some centres undefined), for which, in test [1], the Ratio came out at 31000. For the same compound, the percent remaining activity result in test [2] was “inactive”.
Taken in the same sequence, the figures for `CC(C)C[C@H]1C(=O)N(COC(=O)c2ccccc2O)S(=O)(=O)N1C` were 336000 and “inactive”.
For the compound `CC(=O)Oc1ccccc1C(=O)OCN1C(=O)[C@H](CC(C)C)N(Cc2ccccc2)S1(=O)=O`, the Ratio in test [1] amounted to 1.06e+06. The percent remaining activity entry in test [2] is “inactive”.
On to `CC(C)C[C@H]1C(=O)N(COC(=O)C(C)c2ccc(Oc3ccccc3)cc2)S(=O)(=O)N1C` (some centres undefined), for which, in test [1], the Ratio was determined as 501000. The percent remaining activity result in test [2] was “inactive”.
Take `CC(C)C[C@H]1C(=O)N(COC(=O)C(C)c2ccc(C(=O)c3ccccc3)cc2)S(=O)(=O)N1C` (some centres undefined): the Ratio in test [1] stood at 540000. In addition, the percent remaining activity result in test [2] is “inactive”.
Take `CC(C)C[C@H]1C(=O)N(COC(=O)CCc2ccccc2)S(=O)(=O)N1Cc1ccccc1`: in test [1], the Ratio turned out to be 3200. Moreover, the percent remaining activity result in test [2] is “inactive”.
Regarding `CC(C)C[C@H]1C(=O)N(COC(=O)Cc2ccccc2Nc2c(Cl)cccc2Cl)S(=O)(=O)N1C`, the Ratio in test [1] came to 981000. Also, the percent remaining activity result in test [2] was “inactive”. For the same compound, the inhibition entry in test [3] was “tde”.
